Calls of active or inactive are those of the source. The calls are words filed in the database; no cut-off is given here.
Columns and labels:
[1] = Clearance in C57BL/6J mouse at 1 mg/kg, iv measured up to 30 hrs by LC-MS/MS analysis; type: ADME, organism-based; settings: in vivo
Summary of the method: (§1)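 Male C57BL/6J mice (n = 6) received single doses of 3 mg/kg po or 1 mg/kg iv. Plasma concentrations were measured by LC-MS. Values are mean ± SD. Oral bioavailability (%F) was calculated from the ratio to iv AUC.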

[2] = Oral bioavailability in C57BL/6J mouse at 3 mg/kg measured up to 30 hrs by LC-MS/MS analysis; type: ADME, organism-based; settings: in vivo; summary of the method: as §1
[3] = Cmax in C57BL/6J mouse at 3 mg/kg, po measured up to 30 hrs by LC-MS/MS analysis; type: ADME, organism-based; design: dose 3 mg/kg, route oral; settings: in vivo; summary of the method: as §1
[4] = AUC (0 to infinity) in C57BL/6J mouse 1 mg/kg, iv measured up to 30 hrs by LC-MS/MS analysis; type: ADME, organism-based; design: dose 1 mg/kg, time infinity, route intravenous; settings: in vivo
Summary of the method: (§2)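 Single-dose PK in male C57BL/6J mice (n = 6), dosed 1 mg/kg iv or 3 mg/kg orally. Plasma drug levels were measured by LC-MS, and PK parameters (Tmax, Cmax, t1/2, Cl, AUC, %F) were derived. Values are given as mean ± SD. Oral bioavailability was calculated against the iv AUC.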

[5] = Tmax in C57BL/6J mouse at 3 mg/kg, po measured up to 30 hrs by LC-MS/MS analysis; type: ADME, organism-based; settings: in vivo; summary of the method: as §1
[6] = AUC (0 to infinity) in C57BL/6J mouse 3 mg/kg, po measured up to 30 hrs by LC-MS/MS analysis; type: ADME, organism-based; design: dose 3 mg/kg, route oral, time infinity; settings: in vivo; summary of the method: as §2
[7] = Half life in C57BL/6J mouse at 3 mg/kg, po measured up to 30 hrs by LC-MS/MS analysis; type: ADME, organism-based; settings: in vivo; summary of the method: as §1
[8] = Toxicity in DBA1/J mouse assessed as reduction in body weight at 60 mg/kg, po […] measured thrice per week; type: organism-based; settings: in vivo, 336 h
Mus musculus = test: Antiarthritic activity in complete Freund's adjuvant-induced DBA1/J mouse arthritis model assessed as inhibition in clinical arthritis score at 60 mg/kg, po administered for 14 days relative to control; type: functional, organism-based; settings: in the assay text read “4 weeks” for “14 days”
Summary of the method: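 Male DBA1j mice had arthritis induced with a collagen mixture and were enrolled once clinical signs appeared. Animals were split into four groups of eight: vehicle, a positive control and two doses of test compound. Treatment ran four weeks. The read-out was percentage inhibition of clinical arthritis score versus the vehicle group.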

[9] = target: T1, Phosphatidylinositol 4,5-bisphosphate 3-kinase catalytic subunit delta isoform (Homo sapiens, UniProt O00329); test: Inhibition of human PI3Kdelta using PIP2 as substrate after 1 hr
T1 sequence (O00329 whole entry): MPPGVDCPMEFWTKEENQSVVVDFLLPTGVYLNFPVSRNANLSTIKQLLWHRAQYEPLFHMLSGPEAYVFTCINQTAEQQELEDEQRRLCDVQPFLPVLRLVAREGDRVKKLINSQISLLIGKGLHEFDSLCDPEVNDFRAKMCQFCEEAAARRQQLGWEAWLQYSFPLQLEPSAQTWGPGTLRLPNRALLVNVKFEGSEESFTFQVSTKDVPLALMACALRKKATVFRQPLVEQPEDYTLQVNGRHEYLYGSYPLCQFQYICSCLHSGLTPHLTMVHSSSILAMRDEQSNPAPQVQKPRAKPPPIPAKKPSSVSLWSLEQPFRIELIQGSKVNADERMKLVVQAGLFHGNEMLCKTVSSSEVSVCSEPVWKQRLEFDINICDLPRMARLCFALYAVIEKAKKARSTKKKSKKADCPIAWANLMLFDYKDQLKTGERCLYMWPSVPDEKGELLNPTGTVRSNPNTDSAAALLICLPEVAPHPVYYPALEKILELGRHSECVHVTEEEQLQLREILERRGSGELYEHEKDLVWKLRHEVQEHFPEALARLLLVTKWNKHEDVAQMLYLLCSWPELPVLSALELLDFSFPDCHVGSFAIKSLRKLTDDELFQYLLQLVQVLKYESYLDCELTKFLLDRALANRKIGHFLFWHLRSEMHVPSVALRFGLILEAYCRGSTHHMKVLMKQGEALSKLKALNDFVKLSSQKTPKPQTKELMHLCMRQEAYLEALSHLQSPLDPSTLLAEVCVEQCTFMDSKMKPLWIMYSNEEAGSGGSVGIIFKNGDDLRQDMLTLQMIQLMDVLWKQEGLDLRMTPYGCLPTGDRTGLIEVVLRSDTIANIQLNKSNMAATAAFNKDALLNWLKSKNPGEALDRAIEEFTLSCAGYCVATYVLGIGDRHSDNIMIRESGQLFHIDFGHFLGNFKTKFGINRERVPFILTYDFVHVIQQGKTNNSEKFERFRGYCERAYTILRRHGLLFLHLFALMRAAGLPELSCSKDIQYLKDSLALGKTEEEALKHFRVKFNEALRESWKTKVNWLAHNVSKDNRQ

| clearance [1] [mL/min/kg] | bioavailability [2] [%] | Cmax [3] [ng/mL] | AUC [4] [ng·h/mL] | Tmax [5] [h] | AUC [6] [ng·h/mL] | half-life [7] [h] | IC50 [9] [µM] | SMILES | Activity [8] | inhibition (Mus musculus) |
| --- | --- | --- | --- | --- | --- | --- | --- | --- | --- | --- |
| 72.5 | 37.8 | 274 | 215 | 0.21 | 244 | 1.88 | – | Cn1c(=O)n(-c2ccc(C(C)(C)C#N)cc2)c2c3cc(-c4cnc5ccccc5c4)ccc3ncc21 [DACTOLISIB] | Toxic | Active |
| – | – | – | – | – | – | – | 0.0111 | COc1ccc(Cn2c(=O)n(C)c3c4cc(-c5cnc(OC)c(C)c5)ccc4ncc32)cc1 | – | – |
